ChEMBL document CHEMBL3351498, “Identification of key structural characteristics of Schisandra chinensis lignans involved in P-glycoprotein inhibition” (2014)

Key:
[1] = Cytotoxicity against human HL60/MDR cells assessed as viable cells at 25 uM after 48 hrs by WST assay; format: functional; settings: for viability at 25 µM: Homo sapiens, HL60/MDR, 48 h, read-out: Activity
[2] = Potentiation of 0.2 uM doxorubicin-induced cytotoxicity in human HL60/MDR cells assessed as viable cells at 25 uM after 48 hrs by WST assay relative to control; format: functional
[3] = Potentiation of 0.02 uM doxorubicin-induced cytotoxicity in human HL60/MDR cells assessed as viable cells at 25 uM after 48 hrs by WST assay relative to control; format: functional
[4] = Potentiation of 0.6 uM doxorubicin-induced cytotoxicity in human HL60/MDR cells assessed as viable cells at 25 uM after 48 hrs by WST assay relative to control; format: functional
[5] = Cell cycle arrest in human HL60/MDR cells assessed as accumulation at G1 phase at 25 uM after 48 hrs by flow cytometry (reference value: 59.0 %); format: functional, cell-based
Summary of the method: (§1)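 HL60/MDR cells (about 5 × 10^5 cells/mL) exposed 48 h under standard culture to doxorubicin (0.2 and/or 0.02 μM) or lignan (25 μM) alone; DMSO-treated control. Cells fixed in 70% ethanol 30 min at room temperature, RNase A (17 μg/mL) 37 °C 30 min, PI (3 μg/mL) 10 min dark; DNA content by flow cytometry, FL3 (620 nm), 10 000–20 000 events.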

[6] = Cell cycle arrest in human HL60/MDR cells assessed as accumulation at G2/M phase at 25 uM after 48 hrs by flow cytometry (reference value: 11.3 %); format: functional, cell-based; summary of the method: as §1
[7] = Cell cycle arrest in human HL60/MDR cells assessed as accumulation at S phase at 25 uM after 48 hrs by flow cytometry (reference value: 29.9 %); format: functional, cell-based; summary of the method: as §1
[8] = Potentiation of doxorubicin-induced cell cycle arrest in human HL60/MDR cells assessed as accumulation at S phase at 25 uM after 48 hrs by flow cytometry (reference value: 59.0 %); format: functional
[9] = Potentiation of doxorubicin-induced cell cycle arrest in human HL60/MDR cells assessed as accumulation at G1 phase at 25 uM after 48 hrs by flow cytometry (reference value: 59.0 %); format: functional
[10] = Potentiation of doxorubicin-induced cell cycle arrest in human HL60/MDR cells assessed as accumulation at G2/M phase at 25 uM after 48 hrs by flow cytometry (reference value: 59.0 %); format: functional
[11] = Cytotoxicity against human HL60/MDR cells assessed as viable cells at 0.2 uM after 48 hrs by WST assay; format: functional; settings: read-out: Activity
Summary of the method: (§2)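 Doxorubicin-resistant HL60/MDR cells seeded at 5 × 10^4 cells/mL and held 48 h at 37 °C with doxorubicin (0.02, 0.2, 0.6 μM) alone or plus modulator (25 μM). WST-1 (1 mM) with 0.2 mM MMPM then added for 4 h; absorbance at 450 nm. Viability given as % of untreated cells; two independent experiments, each in triplicate.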

[12] = Cell cycle arrest in human HL60/MDR cells assessed as accumulation at G2/M phase at 0.2 uM after 48 hrs by flow cytometry (reference value: 11.3 %); format: functional, cell-based; summary of the method: as §1
[13] = Cell cycle arrest in human HL60/MDR cells assessed as accumulation at G1 phase at 0.02 uM after 48 hrs by flow cytometry (reference value: 59.0 %); format: functional, cell-based; summary of the method: as §1
[14] = Cytotoxicity against human HL60/MDR cells assessed as viable cells at 0.02 uM after 48 hrs by WST assay; format: functional; settings: read-out: Activity; summary of the method: as §2
[15] = Cell cycle arrest in human HL60/MDR cells assessed as accumulation at G2/M phase at 0.02 uM after 48 hrs by flow cytometry (reference value: 11.3 %); format: functional, cell-based; summary of the method: as §1
[16] = Cell cycle arrest in human HL60/MDR cells assessed as accumulation at G1 phase at 0.2 uM after 48 hrs by flow cytometry (reference value: 59.0 %); format: functional, cell-based; settings: in the assay text read “G2/M phase” for “G1 phase”; summary of the method: as §1
[17] = Cell cycle arrest in human HL60/MDR cells assessed as accumulation at S phase at 0.02 uM after 48 hrs by flow cytometry (reference value: 29.9 %); format: functional, cell-based; summary of the method: as §1
[18] = Cell cycle arrest in human HL60/MDR cells assessed as accumulation at S phase at 0.2 uM after 48 hrs by flow cytometry (reference value: 29.9 %); format: functional, cell-based; summary of the method: as §1
[19] = Cytotoxicity against human HL60/MDR cells assessed as viable cells at 0.6 uM after 48 hrs by WST assay; format: functional; settings: read-out: Activity; summary of the method: as §2

In the case of `COc1cc2c(c(OC)c1OC)-c1c(cc3c(c1OC)OCO3)C[C@@H](C)[C@@H](C)C2` (single isomer, unassigned; atropisomer 2) [KADSURANIN], the viability at 25 µM [1] is reported as 106%, the Activity [2] is reported as 97% and the Activity [3] is reported as 100%. For the same molecule, the Activity [4] was 81%.
With `COc1cc2c(c(OC)c1OC)-c1c(cc(OC)c(OC)c1OC)C[C@H](C)[C@H](C)C2` the Activity [5] was 57.3%, the Activity [6] was 12.1% and the Activity [7] was 30.5%.
Molecule `COc1cc2c(c(OC)c1OC)-c1c(cc(OC)c(OC)c1OC)C[C@H](C)[C@H](C)C2` [SCHISANDRIN A] has an Activity [1] of 92%, an Activity [2] of 52% and an Activity [8] of 10.9%. The Activity [3] was 106%, the Activity [9] was 21.2% and the Activity [10] was 67.9%. The Activity [4] was 43%.
`COc1cc2c(c(OC)c1OC)-c1c(cc3c(c1OC)OCO3)C[C@H](C)[C@H](C)C2` gave an Activity [5] of 64.8%, an Activity [6] of 8.8% and an Activity [7] of 26.4%.
Molecule `COc1cc2c(c(OC)c1OC)-c1c(cc3c(c1OC)OCO3)CC(C)C(C)C2` (racemic) [SCHISANDRIN B] has a viability at 25 µM [1] of 88%, an Activity [2] of 41% and an Activity [3] of 117%. It also gave an Activity [4] of 36%.
In the case of `COc1cc2c(c(OC)c1OC)-c1c(cc(OC)c(OC)c1OC)C[C@H](C)[C@H](C)C2` (single isomer, unassigned; atropisomer 1) [SCHISANDRIN A], the Activity [1] is reported as 144%, the Activity [2] is reported as 48% and the Activity [3] is reported as 108%. It also gave an Activity [4] of 39%.
For `COc1cc2c(c(OC)c1OC)-c1c(cc3c(c1OC)OCO3)C[C@H](C)[C@H](C)C2` [WUWEIZISU B], the Activity [1] was 128%, the Activity [2] was 42% and the Activity [8] was 22.7%. The Activity [3] was 121%, the Activity [9] was 40.4% and the Activity [10] was 36.9%. The Activity [4] was 39%.
With `COc1cccc2c1C(=O)c1c(O)c3c(c(O)c1C2=O)C[C@@](O)(C(=O)CO)C[C@@H]3O[C@H]1C[C@H](N)[C@H](O)[C@H](C)O1` [DOXORUBICIN] the viability at 0.2 µM [11] was 83%, the Activity [12] was 52% and the Activity [13] was 55.8%. For the same molecule, the viability at 0.02 µM [14] was 109%, the Activity [15] was 16% and the Activity [16] was 36.9%. It also gave an Activity [17] of 28.3%, an Activity [18] of 11% and a viability at 0.6 µM [19] of 91%.
`COc1cc2c(c(OC)c1OC)-c1c(cc3c(c1OC)OCO3)C[C@H](C)[C@H](C)C2` (single isomer, unassigned; atropisomer 1) [WUWEIZISU B] showed an Activity [1] of 102%, an Activity [2] of 66% and an Activity [3] of 94%. The Activity [4] was 38%.
